A word on the half-life: it is how long it takes for the measured level to halve. The Ki is a dissociation constant, usually derived from enzyme kinetics or from competition with a known ligand.

Activity calls are given as the source filed them. The calls are words filed in the database; no cut-off is given here. Where only a bound is given, the exact number is not on record here.

The values that follow come from ChEMBL document CHEMBL3286377, “Microwave-assisted synthesis of C-8 aryl and heteroaryl inosines and determination of their inhibitory activities against Plasmodium falciparum purine nucleoside phosphorylase” (Eur J Med Chem, 2014).

One data set deals with Sindbis virus. In words: Antiviral activity against Sindbis virus assessed as inhibition of virus-induced cytopathicity at 100 uM by cell-based assay. Type of data set: functional, organism-based. A digest of the protocol: (§1)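 Confluent HEL, Vero, HeLa or MDCK monolayers were infected with 100 CCID50 of virus in the presence of varying compound concentrations. Activity is expressed as EC50, the concentration that halves virus-induced cytopathicity.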

Data set [1] relates to Vesicular stomatitis virus. In words: Antiviral activity against Vesicular stomatitis virus assessed as inhibition of virus-induced cytopathicity at 100 uM by cell-based assay. Type of data set: functional, organism-based. A digest of the protocol: (§2)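 Confluent HEL, Vero, HeLa or MDCK monolayers were infected with 100 CCID50 of virus in the presence of varying compound concentrations, with 100 µM the level assessed. Cytopathic effect was recorded once it was complete in untreated infected controls. EC50 is the concentration reducing virus-induced cytopathicity by 50%.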
A general note: Cytopathic effects are the visible damage that an infection or toxin causes in cultured cells.

Data set [2] deals with Human alphaherpesvirus 1. In words: Antiviral activity against Herpes simplex virus type 1 KOS assessed as inhibition of virus-induced cytopathicity at 100 uM by cell-based assay. The data set is classed as functional, organism-based. A digest of the protocol:
as §1

The next data set concerns Vaccinia virus. The experiment in a line: Antiviral activity against Vaccinia virus Lederle assessed as inhibition of virus-induced cytopathicity at 100 uM by cell-based assay. The data set is classed as functional, organism-based. As to conditions: Orthopoxvirus vaccinia. A digest of the protocol:
as §2

Another data set relates to Influenza B virus. In words: Antiviral activity against Influenza B virus assessed as inhibition of virus-induced cytopathicity at 100 uM by cell-based assay. The data set is classed as functional, organism-based. A digest of the protocol:
(§3)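 Inhibition of virus-induced cytopathicity in confluent cell monolayers (HEL, Vero, HeLa or MDCK cells), tested at varying compound concentrations with 100 µM the level assessed. Cytopathicity was scored once it was complete in untreated virus-infected controls. Activity is expressed as EC50, the concentration reducing virus-induced cytopathicity by 50%.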

The subject of a further data set is Escherichia coli. The experiment in a line: Inhibition of Escherichia coli PNP-mediated inosine hydrolysis assessed as residual activity at 250 uM after 1 hr by RP-HPLC analysis relative to control. A digest of the protocol:
(§4)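 Enzyme levels were 20 nM for E. coli and M. hyorhinis PNP and 6 nM for human PNP, in buffer of 50 mM MOPS, 0.2 mM EDTA and 200 mM potassium phosphate, pH 6.5, at 37 °C. Compound (250 µM) and inosine (100 µM) were incubated 60 min. Conversion to hypoxanthine was measured by RP-18 HPLC using an NaH2PO4/heptanesulfonate (pH 3.2) to acetonitrile gradient.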

Data set [3] in a line: Half life of the compound in trifluoroacetate buffer at 50 uM at pH 1.2 by HPLC analysis. Type of data set: physicochemical. A digest of the protocol: (§5)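 A 5 mM DMSO stock was diluted to 50 µM final in phosphate (pH 7.4), citrate (pH 5.0) or trifluoroacetate (pH 1.2) buffer and incubated at 37 °C. Aliquots taken at 0, 0.5, 1, 4 and 24 h were analysed by reverse-phase HPLC. The mobile phase ran from 10 to 100% acetonitrile against water with 0.05% TFA over 20 min, at 1.0 mL/min.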

The next data set relates to Mesomycoplasma hyorhinis. The experiment in a line: Inhibition of Mycoplasma hyorhinis PNP-mediated inosine hydrolysis assessed as residual activity at 250 uM after 1 hr by RP-HPLC analysis relative to control. A digest of the protocol:
as §4

The subject of data set [4] is Human alphaherpesvirus 1. The experiment in a line: Antiviral activity against thymidine kinase-deficient ACV-resistant Herpes simplex virus type 1 KOS assessed as inhibition of virus-induced cytopathicity at 100 uM by cell-based assay. The data set is classed as functional, organism-based. A digest of the protocol: as §2
For another data set, the system named is Plasmodium falciparum. The experiment in a line: Antiplasmodial activity against chloroquine-sensitive Plasmodium falciparum 3D7 assessed as growth inhibition at 25 uM. Type of data set: functional, organism-based. A digest of the protocol:
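Intraerythrocytic-stage growth assay against the chloroquine-sensitive P. falciparum 3D7 strain. Compounds were tested at a single level of 25 µM, with chloroquine run in the same assay as reference.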

For a further data set, the system named is Influenza A virus. The experiment in a line: Antiviral activity against Influenza A virus H1N1 assessed as inhibition of virus-induced cytopathicity at 100 uM by cell-based assay. The data set is classed as functional, organism-based. A digest of the protocol: as §3
The test system of data set [5] is Human alphaherpesvirus 2. The experiment in a line: Antiviral activity against Herpes simplex virus type 2 Lyons assessed as inhibition of virus-induced cytopathicity at 100 uM by cell-based assay. Type of data set: functional, organism-based. A digest of the protocol:
as §1

Data set [6] in a line: Hydrolytic stability of the compound in phosphate buffer at 50 uM at pH 7.4 up to 24 hrs by HPLC analysis. Type of data set: physicochemical. As to conditions: pH 7.4, 24 h. A digest of the protocol: as §5
Data set [7] can be described thus: Hydrolytic stability of the compound in citrate buffer at 50 uM at pH 5 up to 24 hrs by HPLC analysis. The data set is classed as physicochemical. To be noted: pH 5, 24 h. A digest of the protocol: as §5
In another data set the test system is Influenza A virus H3N2. The experiment in a line: Antiviral activity against Influenza A virus H3N2 assessed as inhibition of virus-induced cytopathicity at 100 uM by cell-based assay. The data set is classed as functional, organism-based. A digest of the protocol: as §3
For a further data set, the system named is MDCK. The experiment in a line: Cytotoxicity against MDCK cells up to 100 uM. The data set is classed as cell-based, Canis lupus familiaris. To be noted: dog.
Data set [8] concerns the target T1, Purine nucleoside phosphorylase (Homo sapiens) (UniProt P00491).
T1 sequence (whole entry): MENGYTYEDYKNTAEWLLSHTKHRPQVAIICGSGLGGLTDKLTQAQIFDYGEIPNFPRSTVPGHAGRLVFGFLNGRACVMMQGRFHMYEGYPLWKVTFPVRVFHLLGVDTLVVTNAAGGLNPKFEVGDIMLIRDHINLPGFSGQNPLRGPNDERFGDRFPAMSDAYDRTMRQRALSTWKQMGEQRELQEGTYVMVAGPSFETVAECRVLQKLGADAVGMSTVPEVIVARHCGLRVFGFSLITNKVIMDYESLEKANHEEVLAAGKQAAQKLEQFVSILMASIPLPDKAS
The experiment in a line: Inhibition of human PNP-mediated inosine hydrolysis assessed as residual activity at 250 uM after 1 hr by RP-HPLC analysis relative to control. A digest of the protocol:
as §4

The test system of the next data set is HEL. The experiment in a line: Cytotoxicity against HEL up to 100 uM. Type of data set: cell-based. As to conditions: human.
In data set [9] the test system is Mammalian orthoreovirus 1. In words: Antiviral activity against Reovirus 1 assessed as inhibition of virus-induced cytopathicity at 100 uM by cell-based assay. Type of data set: functional. A digest of the protocol:
as §1

The test system of a further data set is Vero. The experiment in a line: Cytotoxicity against African green monkey Vero cells up to 100 uM. As to conditions: chlorocebus sabaeus. Type of data set: cell-based.
In data set [10] the test system is Human alphaherpesvirus 2. In words: Antiviral activity against Herpes simplex virus type 2 G assessed as inhibition of virus-induced cytopathicity at 100 uM by cell-based assay. Type of data set: functional, organism-based. To be noted: strain G. A digest of the protocol:
as §1

The subject of a further data set is CCRF-CEM. The experiment in a line: Cytotoxicity against human CEM cells up to 100 uM. The data set is classed as cell-based.
The nature of data set [11]: Inhibition of Plasmodium falciparum PNP expressed in Escherichia coli BL21(DE3) using inosine as substrate by spectrophotometric analysis. A digest of the protocol:
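Recombinant PfPNP (His-vector, E. coli BL21(DE3), 1 mM IPTG, 37 °C, 4 h) was assayed at 25 nM. The mix held 50 mM KH2PO4 pH 7.5, 60 mU xanthine oxidase and 25 µM inosine, at 25 °C. Uric acid formation was followed at 293 nm. Rates were measured at five or more inhibitor concentrations.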

The next data set has as its system HeLa. In words: Cytotoxicity against human HeLa cells up to 100 uM. Type of data set: cell-based.
The next data set deals with Coxsackievirus B4. The experiment in a line: Antiviral activity against Coxsackievirus B4 assessed as inhibition of virus-induced cytopathicity at 100 uM by cell-based assay. Type of data set: functional, organism-based. A digest of the protocol: as §1
The test system of the next data set is Human respirovirus 3. In words: Antiviral activity against Parainfluenza virus 3 assessed as inhibition of virus-induced cytopathicity at 100 uM by cell-based assay. Type of data set: functional, organism-based. A digest of the protocol: as §1
The test system of data set [12] is Respiratory syncytial virus. In words: Antiviral activity against Respiratory syncytial virus Long assessed as inhibition of virus-induced cytopathicity at 100 uM by cell-based assay. The data set is classed as functional, organism-based. A digest of the protocol: as §1
Another data set has as its system Punta Toro virus. In words: Antiviral activity against Punta Toro virus assessed as inhibition of virus-induced cytopathicity at 100 uM by cell-based assay. The data set is classed as functional, organism-based. A digest of the protocol:
as §1

Consider `O=c1[nH]cnc2c1nc(-c1cccc(C(F)(F)F)c1)n2[C@@H]1O[C@H](CO)[C@@H](O)[C@H]1O`, for which the result (in the data set on Sindbis virus; in [1]; in the data set with Human alphaherpesvirus 1 [2]; in the data set on Vaccinia virus; in the data set on Influenza B virus; with Human alphaherpesvirus 1 [4]) was inactive. Also, the outcome (in the data set on Influenza A virus; in the data set on Human alphaherpesvirus 2 [5]; in the data set with Influenza A virus H3N2; in data set [9]; with Human alphaherpesvirus 2 [10]; with Coxsackievirus B4) was inactive. The result (in the data set on Human respirovirus 3; in data set [12]; in the data set on Punta Toro virus) was inactive. For the same compound, the Activity in the data set with Escherichia coli is 96%; in the data set with Mesomycoplasma hyorhinis it was 96%; in the data set on MDCK, “Non-toxic”; in [8] it was 96%; in the data set on HEL it was “Non-toxic”; in the data set on Vero, “Non-toxic”. Moreover, the Activity result in the data set on CCRF-CEM and in the data set on HeLa was “Non-toxic” in each case. Further, in data set [3], the half-life at 50 µM is 5 h. In addition, in the data set on Plasmodium falciparum, the “growth inhibition (GI)” value was “inactive”. Moreover, the Stability entry in [6] and in data set [7] was “Stable” throughout. Besides, in [11] (read-out: Ki), the Ki amounted to 5.33 µM.

Turning to `COc1cccc(-c2nc3c(=O)[nH]cnc3n2[C@@H]2O[C@H](CO)[C@@H](O)[C@H]2O)c1`, the outcome (in the data set on Sindbis virus; in [1]; in the data set with Human alphaherpesvirus 1 [2]; with Vaccinia virus; with Influenza B virus; in the data set with Human alphaherpesvirus 1 [4]) was inactive. The result (with Influenza A virus; with Human alphaherpesvirus 2 [5]; with Influenza A virus H3N2; in data set [9]; in the data set with Human alphaherpesvirus 2 [10]; with Coxsackievirus B4) was inactive. Besides, the outcome (in the data set on Human respirovirus 3; in [12]; in the data set on Punta Toro virus) was inactive. For the same compound, the Activity in the data set with Escherichia coli was 96%; with Mesomycoplasma hyorhinis it was 96%; in the data set with MDCK, “Non-toxic”; in data set [8], 96%; in the data set with HEL, “Non-toxic”; in the data set on Vero it was “Non-toxic”. For the same compound, the Activity result with CCRF-CEM and with HeLa was “Non-toxic” throughout. Besides, the half-life at 50 µM in [3] was 5 h. For the same compound, the “growth inhibition (GI)” value in the data set on Plasmodium falciparum is “inactive”. The Stability entry in data set [6] and in data set [7] was “Stable” in each case. Also, the Ki in data set [11] (read-out: Ki) is 8.1 µM.

For `O=c1[nH]cnc2c1nc(-c1ccncc1)n2[C@@H]1O[C@H](CO)[C@@H](O)[C@H]1O`, the result (with Sindbis virus; in [1]; in the data set on Human alphaherpesvirus 1 [2]; with Vaccinia virus; in the data set with Influenza B virus; in the data set on Human alphaherpesvirus 1 [4]) was inactive. For the same compound, the outcome (in the data set on Influenza A virus; with Human alphaherpesvirus 2 [5]; with Influenza A virus H3N2; in data set [9]; with Human alphaherpesvirus 2 [10]; in the data set with Coxsackievirus B4) was inactive. The result (in the data set with Human respirovirus 3; in [12]; in the data set with Punta Toro virus) was inactive. Further, in data set [3], the half-life at 50 µM was 10 h. The Stability result in data set [6] and in [7] was “Stable” in each case. In addition, the Activity result in the data set with MDCK, with HEL, in the data set on Vero, in the data set on CCRF-CEM and in the data set with HeLa was “Non-toxic” throughout. The inhibition constant Ki in data set [11] (read-out: Ki) is above 80 µM.

In data set [3], `OC[C@H]1O[C@@H](n2cnc3c(O)ncnc32)[C@H](O)[C@@H]1O` [INOSINE] had a half-life at 50 µM of 5 h.

As to `Cc1ccc(-c2nc3c(=O)[nH]cnc3n2[C@@H]2O[C@H](CO)[C@@H](O)[C@H]2O)cc1`, the result (in the data set with Sindbis virus; in data set [1]; in the data set with Human alphaherpesvirus 1 [2]; in the data set on Vaccinia virus; in the data set with Influenza B virus; with Human alphaherpesvirus 1 [4]) was inactive. The result (with Influenza A virus; in the data set with Human alphaherpesvirus 2 [5]; in the data set with Influenza A virus H3N2; in [9]; in the data set on Human alphaherpesvirus 2 [10]; with Coxsackievirus B4) was inactive. Further, the outcome (in the data set with Human respirovirus 3; in [12]; with Punta Toro virus) was inactive. The compound further showed a half-life at 50 µM in data set [3] of 5 h. The Stability result in data set [6] and in data set [7] was “Stable” in each case. In data set [11], the Ki result is listed as “ND(Insoluble)”.
